# M1 ag = M1 muscarinic receptor agonism. CHO-M1 cells, Fluo-4 calcium fluorescence, agonist mode; active compounds read high. B-score at 10 µM. actives 3% (n = 64,000);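 active means fluorescence rise, raw or as B-score row- and column-corrected plate score, outside the 99.7% band of its plate's samples, either direction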
# HEK293 NFkB inh = inhibitors of the PMA/ionomycin-induced NF-kB reporter in HEK293 cells; inhibition, % at 3 µM; HEK-293 NF-kB luciferase reporter, luminescence; actives 0.21% (n = 62,000); AID 465;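 active means inhibition above the mean of all tested compounds plus 3 SD, cut at about 40% in these data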;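 further: 0% = stimulated DMSO wells and 100% = 10 µM reference inhibitor 5653914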
#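 Material: HEK-293 cells with stable firefly luciferase reporter driven by four HIV NF-kB elements / Also added: PMA plus ionomycin mix as NF-kB-activating stimulus / Compound dosing: 3 µM once, 0.30% DMSO / Times: 1 h pretreatment, 16 h stimulation, 37 °C / Signal: luminescence / Evaluation: per-plate % inhibition versus controls / Benchmarks: DMSO and 10 µM reference inhibitor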
# M1 antag = M1 muscarinic receptor (rat) antagonism. B-score at 10 µM. actives 3.4% (n = 64,000). CHO-M1 cells, Fluo-4 calcium, ACh EC80 antagonist mode; active compounds read low. P08482;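 active means calcium fluorescence response, raw or row-and-column corrected B-score, differing from the plate sample mean either way at a set confidence level, mostly lower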
# Target sequence (P08482 whole entry, looked up): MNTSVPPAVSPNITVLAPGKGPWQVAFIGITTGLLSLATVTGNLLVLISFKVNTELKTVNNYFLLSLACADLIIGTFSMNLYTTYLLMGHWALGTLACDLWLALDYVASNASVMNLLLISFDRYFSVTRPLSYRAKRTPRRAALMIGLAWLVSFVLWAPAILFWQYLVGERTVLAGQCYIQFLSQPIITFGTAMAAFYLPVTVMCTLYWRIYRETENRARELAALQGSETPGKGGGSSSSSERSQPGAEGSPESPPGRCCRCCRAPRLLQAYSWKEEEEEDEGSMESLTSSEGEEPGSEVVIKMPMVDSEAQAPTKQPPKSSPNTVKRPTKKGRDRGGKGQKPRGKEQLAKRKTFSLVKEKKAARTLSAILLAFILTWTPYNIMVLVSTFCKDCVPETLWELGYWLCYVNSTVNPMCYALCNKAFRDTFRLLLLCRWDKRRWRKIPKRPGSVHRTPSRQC
# mHtt clearance = compounds clearing mutant huntingtin protein; HeLa Exon1htt(103Q)mCFP, aggregate imaging; zero = plate's median compound well; actives 0.42% (n = 47,000); inhibition, % at 1.5 µM; AID 853;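 active means inhibition of aggregate fluorescence above about 70%, also judged a hit by eye on the cell image, limit read from the data, passing the limit was not always enough; inconclusive means no rule stated for this call; inactive means not judged a hit on image review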;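 further: cells exposed to compound for three days before fixation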
# Jurkat viability = reduces viability or proliferation of Jurkat cells; Jurkat E6.1 viability, ATP luminescence, 48 h; inhibition, % at 4 µM; actives 1.2% (n = 56,000); AID 463;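 active means inhibition above the mean inhibition of all tested compounds plus 3 SD, cut at about 28% in these data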
# D1 mod = allosterically modulates the human D1 dopamine receptor; P21728; B-score at 10 µM; HEK293 D1, CRE-luciferase, dopamine EC30 potentiation; actives deviate in either direction; actives 5.9% (n = 58,000);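 active means luminescence count or its row- and column-corrected plate score outside the 99.7% band of the plate's sample wells, on either side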
# Starred values were filed as active, the others as inactive; ? = inconclusive; / = no result shown. Rows were chosen to be rich in hits. Some 9.5% of all compounds tested hit in one or more screens of this group.
SMILES,M1 ag,HEK293 NFkB inh,M1 antag,mHtt clearance,Jurkat viability,D1 mod
CCOC(=O)c1cc(C)n(S(=O)(=O)c2ccc(C)cc2)c1C,0.66,15,-0.029,-21,6,/
O=C(NC1CC1)c1ccc(-c2nc3ccccc3s2)s1,1,-28,0.28,-2,3,-6*
CC(=O)[C@@H]1[C@@H]2C(=O)N(Cc3ccccc3)C(=O)[C@@H]2C2c3ccccc3C=CN21 (some centres undefined),26*,18,0.058,31,0,0.71
Cc1cc2ccccc2n1CCNC(=O)Cc1cccc2ccccc12,/,/,/,-24,/,/
CCOC(=O)C1(N(CC)CC)Sc2cc(C)ccc2NC1=O (centres undefined),-0.096,6,1.1,31,36*,-0.16
COC(=O)Nc1ccc(S(=O)(=O)N2CCCc3ccccc32)cc1,0.48,33,-0.36,/,88*,-0.56
COc1cc(SC)ccc1C(=O)Nc1ccc2c(c1)OCCO2,1.5,-50,-0.81,/,-9,-4.2*
CCN1CCN(Cc2ccccc2NC(=O)Nc2ccc(C)cc2)CC1,-0.46,-5,-1,/,-10,-2.3
CC1=C(C(=O)OCC2CCCO2)C(c2ccc(C)o2)C2=C(CC(c3ccc(N(C)C)cc3)CC2=O)N1 (centres undefined),5.6*,2,-0.24,-34,4,-1.4
COc1ccc(NC(=O)C2CCCN2C(=O)OCc2ccccc2)c(OC)c1 (centres undefined),0.75,4,1.2,/,1,-0.047
O=C1CSC(c2cn(-c3ccccc3)nc2-c2cccs2)N1CC1CCCO1 (centres undefined),0.91,8,0.14,6,-4,-0.038
C/C(=N/OC(=O)c1ccc(F)cc1)c1ccc(C)cc1,/,/,/,0,/,/
CCC(C)Nc1nc2c(c(=O)n(C)c(=O)n2C)n1Cc1ccc(Cl)cc1 (centres undefined),-1.2,1,-0.87,/,3,0.032
CCN(CC)c1ccc2cc(C(=O)Nc3cccnc3N3CCOCC3)c(=O)oc2c1,7.7*,8,-0.39,/,/,0.16
O=C(O)C1C2C=CC(C2)C1C(=O)Nc1ccc(C(=O)N2CCCCC2)c(Cl)c1 (centres undefined),-0.35,-2,0.28,-24,4,-0.94
NC(=O)C1CCN(C(=O)CSc2nc3c(c(-c4ccccc4)n2)CCCC3)CC1,0.31,-2,-0.49,-70,-7,0
Nc1nnnn1/N=C/C(Br)=C/c1ccccc1,0.081,10,-0.63,-140,84*,0.23
COc1ccc(-c2csc(Cc3nnc4n3CCCCC4)n2)cc1,0.84,5,2.3*,5,4,1.4
Cc1cccc(Cn2c(SCCN3CCCCC3)nc3c2c(=O)[nH]c(=O)n3C)c1,-0.036,13,-3.6*,/,-8,-0.25
Cc1ccc(-c2nc(CSCC(=O)N3CCOCC3)c(C)o2)cc1,-0.92,11,-0.0077,-48,6,1.2
CN(C)c1nc(Oc2ccc(=O)n(-c3ccccc3)n2)nc(N2CCOCC2)n1,-0.098,6,-0.32,/,0,5.6*
CCOc1ccc(Br)cc1CC(=O)O,0.085,/,2.1,75*,/,/
Cn1cnnc1SCC(=O)N1c2ccccc2-c2c(ssc2=S)C1(C)C,0.14,18,-1.9*,/,5,0.37
CCCn1c(=NC(=O)c2ccc3c(c2)OCO3)c(C#N)cc2c(=O)n3cccc(C)c3nc21,-1,5,0.17,/,-10,1.1
COCCn1c(C)cc(C(=O)CSc2n[nH]c(N)n2)c1C,-0.64,9,0.69,39,-6,/
SMILES,M1 ag,HEK293 NFkB inh,M1 antag,mHtt clearance,Jurkat viability,D1 mod
O=C(COC(=O)c1ccncc1)Nc1cccc(Cl)c1,/,/,/,53,/,/
CCCOc1cccc(C(=O)Nc2cccc(NC(=O)c3ccco3)c2)c1,6*,-3,-0.26,41,-1,-0.21
COc1ccc(OC)c(NC(=O)c2cc3n(n2)C(C(F)(F)F)CC(c2ccc4c(c2)OCO4)N3)c1 (centres undefined),-0.41,21,-2.5,17,6,1.6
COc1ccc(-c2nnc(SCC(=O)/C(C#N)=C(\C)N)o2)cc1,-0.097,-37,0.096,/,12,-3.2*
CCOC(=O)CNC(=O)CSc1nc2cccnc2n1Cc1ccccc1,-0.056,20,0.011,/,-2,1.1
Fc1ccc(NC(=S)N2CCCc3ccccc32)cc1,/,/,/,17,/,/
CN1CCN(Cc2ccc(OCc3ccccc3)cc2)CC1,-1.2,-21,-1.1,?,-2,-1.3
CCC(C)Oc1ccccc1C1CC(=O)NC2=C1C(=O)CCC2 (centres undefined),-1.4,9,-0.21,16,40*,0.4
O=C1C2=C(SCCS2)C(=O)N1CCCO,7.9*,8,0.1,-64,0,-1.4
CCOC(=O)c1cc2c(=O)n3ccccc3nc2n(Cc2ccc(Cl)cc2)c1=N,0.64,15,-0.73,/,4,0.29
COc1ccc(-c2nnc(CSc3nc4ccccc4c(=O)n3C)o2)cc1OC,1.1,7,-0.83,/,4,8.5*
COC(=O)c1[nH]c2c(c1C)C(=O)CC(c1cccs1)C2 (centres undefined),0.14,32,0.12,/,97*,0.19
C=C(C)CSc1nncn1/N=C/c1ccc(OC)cc1,-0.6,-7,0.39,10,-4,3.5
COc1ccccc1NC(=O)CSc1nnnn1-c1ccc(C)cc1,/,/,/,74*,/,/
N#CC1=C2SCCN2C(=O)C(C#N)C12CCCCC2 (centres undefined),0.3,14,-0.25,-33,-4,-0.71
COc1ccc(S(=O)(=O)NCCSCc2ccco2)cc1Cl,1.1,13,-0.72,/,1,/
CC(=O)c1cc2c(cc1NS(=O)(=O)c1ccc(C)cc1)OCO2,/,/,/,-47,/,/
Cc1nnc(SCC(=O)Nc2ccc(Br)cn2)[nH]c1=O,0.2,11,1*,-51,4,-0.93
Cc1occc1-c1nnc(SCC(=O)Nc2ccccc2)n1C(C)c1ccccc1 (centres undefined),0.96,11,-0.42,/,-1,-0.87
CNc1nc(SCc2ccc(C)cc2)nc2c1CCCC2,/,/,/,13,/,/
COc1ccc(C2C=C(c3ccc(C)cc3)Nc3ncnn32)cc1 (centres undefined),33*,/,-0.44,/,/,/
CCCn1c(SCC(=O)N2CCCc3ccccc32)nc2c1c(=O)n(C)c(=O)n2C,1.9,9,0.39,/,13,4.2*
COC(=O)C1CCN(c2nc3ccccc3nc2C(C#N)C(=O)OCC(C)C)CC1 (centres undefined),0.56,6,-0.16,/,-3,0.15
CC1CCCN(Cc2nc3c(c(=O)n(C)c(=O)n3C)n2CCc2ccccc2)C1 (centres undefined),2.3*,6,0.5,14,7,-0.37
COc1cccc(C(=O)Nc2ccc(N3CCN(Cc4ccccc4)CC3)cc2)c1,/,/,/,51,/,/
CCOC(=O)N1CCC(NCCNC(=O)c2ccccc2)CC1,/,11,/,-98,/,-0.045
CC(=O)c1cc2c(cc1NS(=O)(=O)c1ccc3c(c1)OCCO3)OCO2,-0.6,19,-0.86,/,-5,4.1*
Cc1c(N=C2NC(=O)C(CC(=O)Nc3ccc(Cl)cc3)S2)c(=O)n(-c2ccccc2)n1C (centres undefined),-0.21,12,0.39,70*,-2,0.081
c1c2c(cc3sc(N4CCOCC4)nc13)OCCO2,0.14,33,-1.1,-68,5,-4.9*
